# Results taken from ChEMBL document CHEMBL1275433 (Antimicrob Agents Chemother, 2008).
# Tests used:
# [1] = target: DNA gyrase subunit A/DNA gyrase subunit B (Mycobacterium tuberculosis (strain ATCC 25618 / H37Rv), UniProt P9WG45+P9WG47); test: Inhibition of Mycobacterium tuberculosis DNA gyrase GyrA/GyrB; type: protein-complex assay
# Outline: (§1)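 Enzyme unit: protein needed for 50% supercoiling of 0.4 μg relaxed pBR322 DNA in 1 h at 37°C. Wild-type and mutant enzymes assayed in parallel on the same day under identical conditions. Repeated two to four times; representative values reported.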
# [2] = target: DNA gyrase subunit A/DNA gyrase subunit B (Mycobacterium tuberculosis (strain ATCC 25618 / H37Rv)) (UniProt P9WG45+P9WG47)
# Escherichia coli [3] = test: Antimicrobial activity against Escherichia coli harboring DNA gyrase GyrA QRDR; type: functional, organism-based
# Salmonella typhimurium [4] = test: Antimicrobial activity against Salmonella enterica Typhimurium harboring DNA gyrase GyrA QRDR; type: functional, Salmonella enterica subsp. enterica serovar Typhimurium
# Haemophilus influenzae [5] = test: Antimicrobial activity against Haemophilus influenzae harboring DNA gyrase GyrA QRDR; type: functional
# Pseudomonas aeruginosa [6] = test: Antimicrobial activity against Pseudomonas aeruginosa harboring DNA gyrase GyrA QRDR; type: functional, organism-based
# Klebsiella oxytoca [7] = test: Antimicrobial activity against Klebsiella oxytoca harboring DNA gyrase GyrA QRDR; type: functional
# Methylovorus [8] = test: Antimicrobial activity against Methylovorus sp. harboring DNA gyrase GyrA QRDR; type: functional
# Neisseria gonorrhoeae [9] = test: Antimicrobial activity against Neisseria gonorrhoeae harboring DNA gyrase GyrA QRDR; type: functional
# Helicobacter pylori [10] = test: Antimicrobial activity against Helicobacter pylori 1 harboring DNA gyrase GyrA QRDR; type: functional
# Helicobacter pylori [11] = test: Antimicrobial activity against Helicobacter pylori 2 harboring DNA gyrase GyrA QRDR; type: functional
# Ehrlichia chaffeensis [12] = test: Antimicrobial activity against Ehrlichia chaffeensis harboring DNA gyrase GyrA QRDR; type: functional
# Bacteroides fragilis [13] = test: Antimicrobial activity against Bacteroides fragilis harboring DNA gyrase GyrA QRDR; type: functional
# Borrelia burgdorferi [14] = test: Antimicrobial activity against Borrelia burgdorferi harboring DNA gyrase GyrA QRDR; type: functional; details: Borreliella burgdorferi
# Staphylococcus aureus [15] = test: Antimicrobial activity against Staphylococcus aureus harboring DNA gyrase GyrA QRDR; type: functional, organism-based
# Enterococcus faecalis [16] = test: Antimicrobial activity against Enterococcus faecalis harboring DNA gyrase GyrA QRDR; type: functional
# Streptococcus pneumoniae [17] = test: Antimicrobial activity against Streptococcus pneumoniae harboring DNA gyrase GyrA QRDR; type: functional, organism-based
# [18] = tested on: Mycolicibacterium smegmatis; test: Antimicrobial activity against Mycobacterium smegmatis harboring DNA gyrase GyrA QRDR; type: functional, organism-based
# [19] = tested on: Mycolicibacterium fortuitum; test: Antimicrobial activity against Mycobacterium fortuitum harboring DNA gyrase GyrA QRDR; type: functional, organism-based
# Bacillus subtilis [20] = test: Antimicrobial activity against Bacillus subtilis harboring DNA gyrase GyrA QRDR; type: functional
# Escherichia coli [21] = test: Antimicrobial activity against Escherichia coli harboring DNA gyrase GyrB QRDR; type: functional, organism-based
# Salmonella typhimurium [22] = test: Antimicrobial activity against Salmonella enterica Typhimurium harboring DNA gyrase GyrB QRDR; type: functional, Salmonella enterica subsp. enterica serovar Typhimurium
# Haemophilus influenzae [23] = test: Antimicrobial activity against Haemophilus influenzae harboring DNA gyrase GyrB QRDR; type: functional
# Pseudomonas aeruginosa [24] = test: Antimicrobial activity against Pseudomonas aeruginosa harboring DNA gyrase GyrB QRDR; type: functional, organism-based
# Klebsiella oxytoca [25] = test: Antimicrobial activity against Klebsiella oxytoca harboring DNA gyrase GyrB QRDR; type: functional
# Methylovorus [26] = test: Antimicrobial activity against Methylovorus sp. harboring DNA gyrase GyrB QRDR; type: functional
# Neisseria gonorrhoeae [27] = test: Antimicrobial activity against Neisseria gonorrhoeae harboring DNA gyrase GyrB QRDR; type: functional
# Helicobacter pylori [28] = test: Antimicrobial activity against Helicobacter pylori harboring DNA gyrase GyrB QRDR; type: functional
# Ehrlichia chaffeensis [29] = test: Antimicrobial activity against Ehrlichia chaffeensis harboring DNA gyrase GyrB QRDR; type: functional
# Bacteroides fragilis [30] = test: Antimicrobial activity against Bacteroides fragilis harboring DNA gyrase GyrB QRDR; type: functional
# Borrelia burgdorferi [31] = test: Antimicrobial activity against Borrelia burgdorferi harboring DNA gyrase GyrB QRDR; type: functional; details: Borreliella burgdorferi
# Staphylococcus aureus [32] = test: Antimicrobial activity against Staphylococcus aureus harboring DNA gyrase GyrB QRDR; type: functional, organism-based
# Enterococcus faecalis [33] = test: Antimicrobial activity against Enterococcus faecalis harboring DNA gyrase GyrB QRDR; type: functional
# Streptococcus pneumoniae [34] = test: Antimicrobial activity against Streptococcus pneumoniae harboring DNA gyrase GyrB QRDR; type: functional, organism-based
# [35] = tested on: Mycolicibacterium smegmatis; test: Antimicrobial activity against Mycobacterium smegmatis harboring DNA gyrase GyrB QRDR; type: functional, organism-based
# [36] = tested on: Mycolicibacterium fortuitum; test: Antimicrobial activity against Mycobacterium fortuitum harboring DNA gyrase GyrB QRDR; type: functional, organism-based
# Bacillus subtilis [37] = test: Antimicrobial activity against Bacillus subtilis harboring DNA gyrase GyrB QRDR; type: functional
# [38] = target: DNA gyrase (Escherichia coli) (UniProt P0AES6+P0AES4)
# DNA gyrase = DNA gyrase (Escherichia coli, UniProt P0AES4+P0AES6); test: Inhibition of Escherichia coli DNA gyrase GyrA/GyrB; type: protein-complex assay; outline: as §1
# Chain of DNA gyrase subunit A/DNA gyrase subunit B (P9WG45 whole entry): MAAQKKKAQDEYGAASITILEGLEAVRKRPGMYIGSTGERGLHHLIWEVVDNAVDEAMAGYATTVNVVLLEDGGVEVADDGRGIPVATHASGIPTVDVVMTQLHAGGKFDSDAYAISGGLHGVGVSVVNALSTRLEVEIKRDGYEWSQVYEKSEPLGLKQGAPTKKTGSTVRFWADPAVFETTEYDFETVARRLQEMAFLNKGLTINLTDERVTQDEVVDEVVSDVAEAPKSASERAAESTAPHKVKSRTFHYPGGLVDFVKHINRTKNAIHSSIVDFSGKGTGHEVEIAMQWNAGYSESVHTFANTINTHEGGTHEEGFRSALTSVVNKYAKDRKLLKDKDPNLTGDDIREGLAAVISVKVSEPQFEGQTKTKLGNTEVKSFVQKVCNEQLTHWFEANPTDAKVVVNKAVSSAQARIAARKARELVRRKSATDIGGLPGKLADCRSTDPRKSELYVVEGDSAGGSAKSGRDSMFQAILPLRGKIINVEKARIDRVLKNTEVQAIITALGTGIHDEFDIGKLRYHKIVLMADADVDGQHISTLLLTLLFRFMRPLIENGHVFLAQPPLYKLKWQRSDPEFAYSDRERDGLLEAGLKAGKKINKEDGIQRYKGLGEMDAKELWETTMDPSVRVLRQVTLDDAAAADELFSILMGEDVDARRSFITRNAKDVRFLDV
# Chain of DNA gyrase subunit A/DNA gyrase subunit B (P9WG47 whole entry): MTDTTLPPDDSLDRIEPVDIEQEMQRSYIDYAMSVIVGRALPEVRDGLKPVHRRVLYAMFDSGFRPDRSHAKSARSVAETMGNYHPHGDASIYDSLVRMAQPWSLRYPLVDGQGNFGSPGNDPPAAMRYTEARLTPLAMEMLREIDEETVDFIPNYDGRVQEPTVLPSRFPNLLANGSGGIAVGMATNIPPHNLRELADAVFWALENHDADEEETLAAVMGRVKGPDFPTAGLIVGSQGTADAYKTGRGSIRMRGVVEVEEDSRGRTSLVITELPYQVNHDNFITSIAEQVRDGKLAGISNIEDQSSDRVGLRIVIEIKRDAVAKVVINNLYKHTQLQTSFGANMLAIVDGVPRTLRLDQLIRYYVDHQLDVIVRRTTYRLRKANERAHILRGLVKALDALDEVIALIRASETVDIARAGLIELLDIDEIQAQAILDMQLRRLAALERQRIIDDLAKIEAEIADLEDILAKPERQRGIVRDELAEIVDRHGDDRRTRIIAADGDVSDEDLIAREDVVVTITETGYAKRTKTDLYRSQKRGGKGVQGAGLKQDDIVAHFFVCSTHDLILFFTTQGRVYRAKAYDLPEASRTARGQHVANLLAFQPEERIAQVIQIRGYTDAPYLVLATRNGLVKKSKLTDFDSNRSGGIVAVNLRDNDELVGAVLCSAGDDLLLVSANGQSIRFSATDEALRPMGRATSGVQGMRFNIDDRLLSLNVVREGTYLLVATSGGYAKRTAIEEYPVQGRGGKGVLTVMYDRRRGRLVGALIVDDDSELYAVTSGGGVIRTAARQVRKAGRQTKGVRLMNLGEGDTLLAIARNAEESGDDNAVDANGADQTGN
smiles,measurement,setting,value
CCn1cc(C(=O)O)c(=O)c2ccc(C)nc21 [NALIDIXIC ACID],IC50,[1],4750 µM
COc1c(N2C[C@@H]3CCCN[C@@H]3C2)c(F)cc2c(=O)c(C(=O)O)cn(C3CC3)c12 [MOXIFLOXACIN],CC25,[2],2 µM
CC1COc2c(N3CCN(C)CC3)c(F)cc3c(=O)c(C(=O)O)cn1c23 (centres undefined) [OFLOXACIN],IC50,[1],28 µM
same,IC50,Escherichia coli [3],0.3 µg/mL
same,MIC50,Escherichia coli [3],0.01 µg/mL
same,MIC50,Salmonella typhimurium [4],0.01 µg/mL
same,MIC50,Haemophilus influenzae [5],0.01 µg/mL
same,IC50,Pseudomonas aeruginosa [6],0.5 µg/mL
same,MIC50,Pseudomonas aeruginosa [6],0.25 µg/mL
same,MIC50,Klebsiella oxytoca [7],0.01 µg/mL
same,MIC50,Methylovorus [8],0.8 µg/mL
same,MIC50,Neisseria gonorrhoeae [9],0.008 µg/mL
same,MIC50,Helicobacter pylori [10],0.06 µg/mL
same,MIC50,Helicobacter pylori [11],0.25 µg/mL
same,MIC50,Ehrlichia chaffeensis [12],16 µg/mL
same,MIC50,Bacteroides fragilis [13],4 µg/mL
same,MIC50,Borrelia burgdorferi [14],8 µg/mL
same,IC50,Staphylococcus aureus [15],10 µg/mL
same,MIC50,Staphylococcus aureus [15],0.5 µg/mL
same,MIC50,Enterococcus faecalis [16],1 µg/mL
same,IC50,Streptococcus pneumoniae [17],40 µg/mL
same,MIC50,Streptococcus pneumoniae [17],1 µg/mL
same,IC50,[18],10 µg/mL
same,MIC50,[18],1 µg/mL
same,IC50,[19],1 µg/mL
same,MIC50,[19],0.06 µg/mL
same,MIC50,Bacillus subtilis [20],0.12 µg/mL
same,IC50,Escherichia coli [21],0.3 µg/mL
same,MIC50,Escherichia coli [21],0.01 µg/mL
same,MIC50,Salmonella typhimurium [22],0.01 µg/mL
same,MIC50,Haemophilus influenzae [23],0.012 µg/mL
same,IC50,Pseudomonas aeruginosa [24],0.5 µg/mL
same,MIC50,Pseudomonas aeruginosa [24],0.25 µg/mL
same,MIC50,Klebsiella oxytoca [25],0.01 µg/mL
same,MIC50,Methylovorus [26],0.8 µg/mL
same,MIC50,Neisseria gonorrhoeae [27],0.008 µg/mL
same,MIC50,Helicobacter pylori [28],0.25 µg/mL
same,MIC50,Ehrlichia chaffeensis [29],16 µg/mL
same,MIC50,Bacteroides fragilis [30],4 µg/mL
same,MIC50,Borrelia burgdorferi [31],8 µg/mL
same,IC50,Staphylococcus aureus [32],10 µg/mL
same,MIC50,Staphylococcus aureus [32],0.5 µg/mL
same,MIC50,Enterococcus faecalis [33],1 µg/mL
same,IC50,Streptococcus pneumoniae [34],40 µg/mL
same,MIC50,Streptococcus pneumoniae [34],1 µg/mL
same,IC50,[35],10 µg/mL
same,MIC50,[35],1 µg/mL
same,IC50,[36],1 µg/mL
same,MIC50,[36],0.06 µg/mL
same,MIC50,Bacillus subtilis [37],0.12 µg/mL
same,CC25,[2],7 µM
same,CC25,[38],0.2 µM
CCn1cc(C(=O)O)c(=O)c2cc(F)c(N3CCNCC3)nc21 [ENOXACIN],IC50,[1],156 µM
same,IC50,DNA gyrase,14 µM
